pKi: −log10 of the molar value.
How the values were obtained:
[1] = target: T1, Adenosine receptor A1 (Rattus norvegicus) (UniProt P25099); assay: (§1) Displacement of [3H]-DPCPX from A1 receptor in rat whole brain membrane; type: cell membranes; set-up: concentration or dose not given beside the values; conditions: concentration not given here
T1 sequence (whole entry): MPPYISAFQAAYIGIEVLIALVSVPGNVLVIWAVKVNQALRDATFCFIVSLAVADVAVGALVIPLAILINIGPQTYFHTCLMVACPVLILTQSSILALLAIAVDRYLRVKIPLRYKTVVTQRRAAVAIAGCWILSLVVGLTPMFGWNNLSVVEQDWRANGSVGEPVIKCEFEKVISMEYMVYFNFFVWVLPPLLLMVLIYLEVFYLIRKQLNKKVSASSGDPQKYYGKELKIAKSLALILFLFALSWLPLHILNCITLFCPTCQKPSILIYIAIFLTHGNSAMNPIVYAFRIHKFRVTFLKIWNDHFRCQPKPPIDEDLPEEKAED
How it was run: (§2)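 Competition binding against [3H]DPCPX (Kd 0.36 nM) on rat whole brain membranes. Nonspecific binding set with 100 µM CPA. Eight test concentrations from 0 to 100 µM. IC50 from a sigmoidal fit of specific binding against log concentration, converted to Ki. Run in triplicate, mean ± SEM. Where no full curve was obtained, percent displacement of radioligand at 100 µM is given.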

[2] = target: T2, Adenosine receptor A1 (Rattus norvegicus, UniProt P25099); assay: as §1; type: cell membranes; how it was run: as §2
T2 sequence (P25099 whole entry): T1 sequence (whole entry)

[3] = target: Adenosine receptor A2a (Rattus norvegicus) (UniProt P30543); assay: (§3) Displacement of [3H]-NECA from A2A receptor in rat striatal membrane in presence of A1 receptor agonist N6-cyclopentyladenosine; type: cell membranes; set-up: concentration or dose not given beside the values; conditions: Striatum, concentration not given here
Adenosine receptor A2a (Rattus norvegicus), sequence (P30543 whole entry): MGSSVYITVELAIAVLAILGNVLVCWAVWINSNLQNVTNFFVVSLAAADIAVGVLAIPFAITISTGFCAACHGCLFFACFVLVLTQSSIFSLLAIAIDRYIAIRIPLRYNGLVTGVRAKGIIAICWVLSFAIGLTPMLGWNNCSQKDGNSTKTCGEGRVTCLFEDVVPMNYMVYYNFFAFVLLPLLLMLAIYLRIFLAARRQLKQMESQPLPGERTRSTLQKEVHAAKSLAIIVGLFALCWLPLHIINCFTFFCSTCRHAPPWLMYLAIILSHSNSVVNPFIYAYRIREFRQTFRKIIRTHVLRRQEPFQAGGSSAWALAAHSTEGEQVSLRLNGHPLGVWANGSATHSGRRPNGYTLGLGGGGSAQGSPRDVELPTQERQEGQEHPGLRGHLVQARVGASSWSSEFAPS
How it was run: (§4)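 Competition binding against [3H]NECA (Kd 15.3 nM) on rat striatal membranes, with the A1 agonist CPA present to suppress A1 binding. Nonspecific binding set with 100 µM CPA. Eight concentrations from 0 to 100 µM. Ki from the IC50 of a sigmoidal fit, in triplicate, mean ± SEM. Otherwise percent displacement at 100 µM.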

[4] = target: Adenosine receptor A2a (Rattus norvegicus, UniProt P30543); assay: as §3; type: cell membranes, Striatum; how it was run: as §4
Adenosine receptor A2a, sequence (P30543 whole entry): as above

[5] = Displacement of [3H]CGS21680 from A2A receptor in bovine striatal membrane; type: cell membranes, Bos taurus, Striatum
[6] = target: T3, Adenosine receptor A1 (Homo sapiens) (UniProt P30542); assay: Displacement of [3H]-DPCPX from recombinant human A1 receptor expressed in CHOK1 cells at 100 uM measured after 30 mins by liquid scintillation counting method relative to control; type: cell-based
T3 sequence (whole entry): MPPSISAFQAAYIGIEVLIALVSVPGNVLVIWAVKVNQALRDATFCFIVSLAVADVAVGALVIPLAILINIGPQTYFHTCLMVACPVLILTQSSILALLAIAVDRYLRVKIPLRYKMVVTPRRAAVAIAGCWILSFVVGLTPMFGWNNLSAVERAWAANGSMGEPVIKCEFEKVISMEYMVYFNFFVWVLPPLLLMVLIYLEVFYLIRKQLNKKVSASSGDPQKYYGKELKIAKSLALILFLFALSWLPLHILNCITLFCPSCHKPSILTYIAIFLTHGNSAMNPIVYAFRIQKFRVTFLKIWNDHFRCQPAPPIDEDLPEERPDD

[7] = target: T2, Adenosine receptor A1; assay: Displacement of [3H]-DPCPX from A1 receptor in rat whole brain membrane assessed as effect on GTP shift in presence of 100 uM GTP; type: cell membranes
How it was run: (§5)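 GTP shift test on rat whole brain membranes. [3H]DPCPX binding is run without GTP and with 100 µM GTP added. Ki is taken from a sigmoidal competition curve in each condition, in triplicate. The shift is Ki with GTP divided by Ki without GTP.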

[8] = target: T1, Adenosine receptor A1 (Rattus norvegicus); assay: Ratio of Ki for adenosine receptor A1 in rat brain membrane in presence of GTP to Ki for adenosine receptor A1 in rat brain membrane in absence of GTP; type: cell membranes; how it was run: as §5

Structure (SMILES)	inhibition [1]	pKi [2]	inhibition [3]	pKi [4]	pKi [5]	inhibition [6]	pKi [7]	Ratio Ki [8]
Brc1ccc(-c2cn3ccccc3n2)cc1	86%	< 4.00	87%	< 4.00	–	–	–	–
c1ccn2ccnc2c1	100%	< 4.00	75%	< 4.00	–	–	–	–
Oc1ccc(-c2nc3ccccn3c2NC2CCCCC2)cc1	–	5.26	27%	< 4.00	–	–	–	–
Nc1c(-c2ccccc2)nc2ccccn12	52%	< 4.00	86%	< 4.00	–	–	–	–
c1ccc(-c2cn3ccccc3n2)cc1	49%	< 4.00	52%	< 4.00	–	–	–	–
Fc1ccc(-c2nc3ccccn3c2NC2CCCCC2)cc1	63%	< 4.00	90%	< 4.00	–	–	–	–
c1ccc(-c2nc3ccccn3c2NC2CCCCC2)cc1	57%	< 4.00	77%	< 4.00	–	–	–	–
COc1ccc(-c2nc3ccccn3c2NC2CCCCC2)cc1	–	5.12	55%	< 4.00	–	–	–	–
O=[N+]([O-])c1ccc(-c2nc3ccccn3c2NC2CCCCC2)cc1	99%	< 4.00	69%	< 4.00	–	–	–	–

Continued, values first:

inhibition [1]	pKi [2]	inhibition [3]	pKi [4]	pKi [5]	inhibition [6]	pKi [7]	Ratio Ki [8]	Structure (SMILES)
–	–	–	–	< 5.00	–	–	–	CC(=O)Nc1nc(-c2ccccc2)nc2nc(C)cn12
76%	< 4.00	61%	< 4.00	–	–	–	–	COc1ccc(-c2cn3ccccc3n2)cc1
–	5.41	54%	< 4.00	–	–	–	–	Brc1ccc(-c2nc3ccccn3c2NC2CCCCC2)cc1
61%	< 4.00	64%	< 4.00	–	–	–	–	Clc1ccc(-c2nc3ccccn3c2NC2CCCCC2)cc1
–	–	–	–	5.60	–	–	–	O=C(Nc1nc(-c2ccccc2)nc2nc(-c3ccccc3)cn12)C1CCCC1
–	–	–	–	< 5.00	–	–	–	CC(=O)CNc1nc(-c2ccccc2)nc2nc(C)cn12
76%	< 4.00	74%	< 4.00	–	–	–	–	FC(F)(F)c1ccc(-c2nc3ccccn3c2NC2CCCCC2)cc1
–	–	–	–	–	89%	–	–	c1ccc(CNc2c(-c3ccccc3)nc3ccccn23)cc1
–	5.69	83%	< 4.00	–	–	5.70	0.97	Cc1ccc(-c2nc3ccccn3c2NC2CCCCC2)cc1
47%	< 4.00	85%	< 4.00	–	–	–	–	Oc1ccc(-c2cn3ccccc3n2)cc1

— ChEMBL document CHEMBL4052812, “Imidazo[1,2-α]pyridines possess adenosine A1 receptor affinity for the potential treatment of cognition in neurological disorders” (Bioorg Med Chem Lett, 2017)
